Laboratory results as given in ChEMBL document CHEMBL4834474, “Terphenyl-Based Small-Molecule Inhibitors of Programmed Cell Death-1/Programmed Death-Ligand 1 Protein-Protein Interaction” (J Med Chem, 2021).
Activity calls are given as the source filed them. The rule behind the calls is not given here.

Assays:
[1] = target: T1, Programmed cell death protein 1/Programmed cell death 1 ligand 1 (Homo sapiens) (UniProt Q15116+Q9NZQ7); assay: Inhibition of PD-1/PD-L1 interaction in human Jurkat cells cocultured with CHO cells expressing PD-Ll/TCRAct assessed as activation of effector Jurkat cells at 0.01 to 100 uM incubated for 6 hrs by luciferase reporter gene based immune checkpoint blockade cell-based assay; conditions: dose 0.01-100 µM
Procedure, shortened: (§1)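 CHO/TCRAct/PD-L1, CHO/TCRAct or CHO-K1 cells seeded at 10,000/well. Next day overlaid with Jurkat-ECs (20,000/well) plus compound dilutions, DMSO held at 0.1%. Incubated 6 h at 37 °C, 5% CO2; luciferase reagent added for 20 min at room temperature; luminescence read. Fold induction over DMSO-treated cells; mean ± SD, 3–5 experiments; EC50 by Hill fit.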

[2] = test system: Jurkat; assay: Cytotoxicity against human Jurkat effector cells at 10 uM after 48 hrs; assay type: cell-based
Procedure, shortened: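 Jurkat-ECs (PD-1, NFAT-RE luciferase) exposed to increasing compound concentrations, DMSO constant at 0.1%. After 48 h, tetrazolium redox dye added for a further 2 h at 37 °C, 5% CO2. Absorbance at 590 nm, 750 nm reference. Survival relative to DMSO controls; mean ± SD of three independent experiments; EC50 from dose–response curve.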

[3] = target: T1, Programmed cell death protein 1/Programmed cell death 1 ligand 1 (Homo sapiens); assay: Inhibition of PD-1/PD-L1 interaction in human Jurkat cells cocultured with CHO cells expressing TCRAct assessed as activation of effector Jurkat cells incubated for 6 hrs by luciferase reporter gene based immune checkpoint blockade cell-based assay; procedure, shortened: as §1
[4] = target: T1, Programmed cell death protein 1/Programmed cell death 1 ligand 1 (Homo sapiens); assay: Inhibition of PD-1/PD-L1 interaction in human PBMCs cocultured with CHO cells expressing PD-L1/TCRAct assessed as increase in PD-1 receptor expression on CD8+ T cells at 0.1 to 2.5 uM incubated for 48 hrs by flow cytometry; assay type: cell-based; conditions: PBMC, dose 0.1-2.5 µM
Procedure, shortened: (§2)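 PBMCs isolated by density gradient from healthy donor blood (citrate dextrose anticoagulant). 3 × 10^5 cells added to preseeded CHO/TCRAct/PD-L1 cells with compound at 0.1, 0.5 or 2.5 μM, 0.1% DMSO as control. Cocultured 48 h at 37 °C, 5% CO2. Detached cells stained 20 min at RT for CD4, CD8, CD69, CD25, HLA-DR, PD-1; flow cytometry. Four donors; one-way ANOVA with Fisher post hoc.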

[5] = target: T1, Programmed cell death protein 1/Programmed cell death 1 ligand 1 (Homo sapiens); assay: Inhibition of PD-1/PD-L1 interaction in human PBMCs cocultured with CHO cells expressing PD-L1/TCRAct assessed as increase in HLA-DR expression on CD4+ T cells at 0.1 to 2.5 uM incubated for 48 hrs by flow cytometry; assay type: cell-based; conditions: PBMC, dose 0.1-2.5 µM; procedure, shortened: as §2
[6] = target: T1, Programmed cell death protein 1/Programmed cell death 1 ligand 1 (Homo sapiens); assay: Inhibition of PD-1/PD-L1 interaction in human PBMCs cocultured with CHO cells expressing PD-L1/TCRAct assessed as increase in CD25 expression on CD4+ T cells at 0.1 to 2.5 uM incubated for 48 hrs by flow cytometry; assay type: cell-based; conditions: PBMC, dose 0.1-2.5 µM; procedure, shortened: as §2
[7] = target: T1, Programmed cell death protein 1/Programmed cell death 1 ligand 1 (Homo sapiens); assay: Inhibition of PD-1/PD-L1 interaction in human PBMCs cocultured with CHO cells expressing PD-L1/TCRAct assessed as increase in PD-1 receptor expression on CD4+ T cells at 0.1 to 2.5 uM incubated for 48 hrs by flow cytometry; assay type: cell-based; conditions: PBMC, dose 0.1-2.5 µM; procedure, shortened: as §2
[8] = target: T1, Programmed cell death protein 1/Programmed cell death 1 ligand 1 (Homo sapiens); assay: Inhibition of PD-1/PD-L1 interaction in human PBMCs cocultured with CHO cells expressing PD-L1/TCRAct assessed as increase in CD25 expression on CD8+ T cells at 0.1 to 2.5 uM incubated for 48 hrs by flow cytometry; assay type: cell-based; conditions: PBMC, dose 0.1-2.5 µM; procedure, shortened: as §2
[9] = target: T1, Programmed cell death protein 1/Programmed cell death 1 ligand 1 (Homo sapiens); assay: Inhibition of PD-1/PD-L1 interaction in human PBMCs cocultured with in CHO cells expressing PD-L1/TCRAct assessed as increase in HLA-DR expression on CD8+ T cells at 0.1 to 2.5 uM incubated for 48 hrs by flow cytometry; assay type: cell-based; conditions: PBMC, dose 0.1-2.5 µM; procedure, shortened: as §2
[10] = target: Programmed cell death 1 ligand 1 (Homo sapiens) (UniProt Q9NZQ7); assay: Binding affinity to human PD-L1 assessed as induction of protein dimerization by 1H NMR method
Chain of Programmed cell death 1 ligand 1 (Homo sapiens) (Q9NZQ7 whole entry): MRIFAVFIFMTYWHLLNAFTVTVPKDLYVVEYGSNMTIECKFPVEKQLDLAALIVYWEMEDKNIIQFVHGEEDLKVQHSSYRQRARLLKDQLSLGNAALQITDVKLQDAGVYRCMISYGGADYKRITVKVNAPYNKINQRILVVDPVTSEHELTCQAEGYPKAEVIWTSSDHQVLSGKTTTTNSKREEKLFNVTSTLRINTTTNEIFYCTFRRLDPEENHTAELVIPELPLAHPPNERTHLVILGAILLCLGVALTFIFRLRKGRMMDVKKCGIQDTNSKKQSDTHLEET

[11] = target: T1, Programmed cell death protein 1/Programmed cell death 1 ligand 1 (Homo sapiens); assay: Inhibition of PD-1/PD-L1 interaction in human PBMCs cocultured with CHO cells expressing PD-L1/TCRAct assessed as increase in IL-2 expression at 0.1 to 2.5 uM incubated for 48 hrs by TCA; assay type: cell-based; conditions: PBMC, dose 0.1-2.5 µM
Procedure, shortened: (§3)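 Culture supernatants taken from 48 h cocultures of PBMCs with CHO/TCRAct/PD-L1 cells (compound 0.1, 0.5, 2.5 μM). IL-2, IL-6, IL-10, IFN-γ, TNFα quantified by cytometric bead array against standard curves. Per donor, normalized to untreated PBMC plus CHO/TCRAct coculture. Mean ± SEM of four donors; one-way ANOVA, Fisher post hoc.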

[12] = target: T1, Programmed cell death protein 1/Programmed cell death 1 ligand 1 (Homo sapiens); assay: Inhibition of PD-1/PD-L1 interaction in human PBMCs cocultured with CHO cells expressing PD-L1/TCRAct assessed as increase in INFgamma expression at 0.1 to 2.5 uM incubated for 48 hrs by TCA; assay type: cell-based; conditions: PBMC, dose 0.1-2.5 µM; procedure, shortened: as §3
[13] = target: Programmed cell death 1 ligand 1 (Mus musculus) (UniProt Q9EP73); assay: Binding affinity to mouse PD-L1 assessed as induction of protein dimerization by 1H NMR method
Chain of Programmed cell death 1 ligand 1 (Mus musculus) (Q9EP73 whole entry): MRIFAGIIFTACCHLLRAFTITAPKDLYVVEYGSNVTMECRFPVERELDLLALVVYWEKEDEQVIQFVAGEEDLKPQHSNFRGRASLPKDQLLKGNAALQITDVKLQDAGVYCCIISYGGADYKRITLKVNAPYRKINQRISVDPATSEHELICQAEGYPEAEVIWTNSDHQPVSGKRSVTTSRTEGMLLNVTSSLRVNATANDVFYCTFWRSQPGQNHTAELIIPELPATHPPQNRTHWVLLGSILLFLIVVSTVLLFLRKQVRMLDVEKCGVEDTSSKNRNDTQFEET

[14] = target: T1, Programmed cell death protein 1/Programmed cell death 1 ligand 1 (Homo sapiens); assay: Inhibition of PD-1/PD-L1 interaction in human PBMCs cocultured with CHO cells expressing PD-L1/TCRAct assessed as increase in TNFalpha expression at 0.1 to 2.5 uM incubated for 48 hrs by TCA; assay type: cell-based; conditions: PBMC, dose 0.1-2.5 µM; procedure, shortened: as §3
[15] = target: T1, Programmed cell death protein 1/Programmed cell death 1 ligand 1 (Homo sapiens); assay: Inhibition of PD-1/PD-L1 interaction in human PBMCs cocultured with CHO cells expressing PD-L1/TCRAct assessed as increase in IL-6 expression at 0.1 to 2.5 uM incubated for 48 hrs by TCA; assay type: cell-based; conditions: PBMC, dose 0.1-2.5 µM; procedure, shortened: as §3
[16] = target: T1, Programmed cell death protein 1/Programmed cell death 1 ligand 1 (Homo sapiens); assay: Inhibition of PD-1/PD-L1 interaction in human PBMCs cocultured with CHO cells expressing PD-L1/TCRAct assessed as increase in IL-10 expression at 0.1 to 2.5 uM incubated for 48 hrs by TCA; assay type: cell-based; conditions: PBMC, dose 0.1-2.5 µM; procedure, shortened: as §3

SMILES	inhibition [1]	Activity [2]	inhibition [3]	Activity [10]	further results
COc1cc(-c2cccc(-c3ccc4c(c3)OCCO4)c2Cl)ccc1CNC(CO)CO	Active	Non-Toxic	inactive	–	–
COc1cc(-c2cccc(-c3ccc4c(c3)OCCO4)c2Cl)ccc1CNCCNC(N)=O	Active	Non-Toxic	inactive	–	inhibition [4]: Active; inhibition [5]: inactive; inhibition [6]: inactive; inhibition [7]: Active; inhibition [8]: inactive; inhibition [9]: inactive
CC(=O)NCCNCc1ccc(-c2cccc(-c3ccc4c(c3)OCCO4)c2Cl)cc1OCC#N	–	–	–	Active	–
COc1cc(-c2cccc(-c3ccc4c(c3)OCCO4)c2Cl)ccc1CNCCNS(C)(=O)=O	Active	Non-Toxic	inactive	–	–
COc1cc(-c2cccc(-c3ccc4c(c3)OCCO4)c2Cl)ccc1CNCCNC(C)=O	Active	Non-Toxic	inactive	Active	–
COc1cc(-c2cccc(-c3ccc4c(c3)OCCO4)c2Cl)ccc1CNC(CO)(CO)CO	Active	Non-Toxic	inactive	Active	inhibition [11]: Active; inhibition [12]: Active; Activity [13]: inactive; inhibition [14]: Active; inhibition [4]: Active; inhibition [5]: Active; inhibition [6]: Active; inhibition [7]: Active; inhibition [8]: Active; inhibition [9]: Active; inhibition [15]: Active; inhibition [16]: Active
COc1cc(-c2cccc(-c3ccc4c(c3)OCCO4)c2Cl)ccc1CNCCNC(=O)CN	Active	Non-Toxic	inactive	–	–
